Legend:
[1] = Cytotoxicity against human IGROV cells after 48 hrs by SRB assay; type: functional; details: for CC50: read-out: LC50 (the source's name)
In short: (§1)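 Cells grown in RPMI 1640 with 10% FBS and penicillin/streptomycin at 37 °C and 5% CO₂, trypsinized, then seeded at 5 × 10³/well. After 18 h drug-free attachment, samples in DMSO/EtOH/PBS (0.5:0.5:99) were added for 48 h continuous exposure. Cells were fixed with cold TCA (1 h, 4 °C) and stained with SRB (10 min). Tris-solubilized stain read at 490 nm. Triplicate wells, mean ± SD; GI₅₀ derived.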

[2] = test system: A549; assay: Cytotoxicity against human A549 cells after 48 hrs by SRB assay; type: functional, cell-based; details: Homo sapiens, A549, 48 h; in short: as §1
[3] = test system: LoVo; assay: Cytotoxicity against human LoVo cells after 48 hrs by SRB assay; type: functional; details: for CC50: read-out: LC50 (the source's name)
[4] = test system: HeLa; assay: Cytotoxicity against human HeLa cells after 48 hrs by SRB assay; type: functional; details: for CC50: read-out: LC50 (the source's name); in short: as §1
[5] = Cytotoxicity against human IGROV-ET cells after 48 hrs by SRB assay; type: functional; details: for CC50: read-out: LC50 (the source's name); in short: as §1
[6] = test system: SK-MEL-28; assay: Cytotoxicity against human SK-MEL-28 cells after 48 hrs by SRB assay; type: functional, cell-based; details: Homo sapiens, SK-MEL-28, 48 h; for GI50: read-out: GI50; for CC50: read-out: LC50 (the source's name); in short: as §1
[7] = test system: DU-145; assay: Cytotoxicity against human DU145 cells after 48 hrs by SRB assay; type: functional, cell-based; details: Homo sapiens, DU-145, 48 h; for CC50: read-out: LC50 (the source's name); in short: as §1
[8] = test system: LoVo; assay: Cytotoxicity against human doxorubicin resistant LoVo cells after 48 hrs by SRB assay; type: functional; details: for CC50: read-out: LC50 (the source's name); in short: as §1
[9] = Cytotoxicity against human HeLa-APL cells after 48 hrs by SRB assay; type: functional; in short: as §1
[10] = test system: HT-29; assay: Cytotoxicity against human HT29 cells after 48 hrs by SRB assay; type: functional, cell-based; details: Homo sapiens, HT-29, 48 h; for CC50: read-out: LC50 (the source's name); in short: as §1
[11] = test system: SK-BR-3; assay: Cytotoxicity against human SKBR3 cells after 48 hrs by SRB assay; type: functional; details: SK-BR-3, 48 h; for GI50: read-out: GI50; for CC50: read-out: LC50 (the source's name); in short: as §1
[12] = test system: LNCaP; assay: Cytotoxicity against human LNcaP cells after 48 hrs by SRB assay; type: functional; details: for CC50: read-out: LC50 (the source's name); in short: as §1
[13] = test system: PANC-1; assay: Cytotoxicity against human PANC1 cells after 48 hrs by SRB assay; type: functional; details: PANC-1, 48 h; for CC50: read-out: LC50 (the source's name); in short: as §1
[14] = test system: K562; assay: Cytotoxicity against human K562 cells after 48 hrs by SRB assay; type: functional; details: K562, 48 h; for CC50: read-out: LC50 (the source's name); in short: as §1

Row | Compound | CC50 [1] | LC50 [2] | GI50 [3] | TGI [3] | CC50 [3] | CC50 [4] | CC50 [5] | CC50 [6] | CC50 [7] | CC50 [8] | LC50 (concentration giving 50% net cell kill) [9] | GI50 [10] | TGI [10] | CC50 [10] | CC50 [11] | CC50 [12] | CC50 [13] | GI50 [14] | TGI [14] | CC50 [14] | further results
1 | C/C=C1\NC(=O)[C@H](Cc2ccccc2)NC(=O)[C@@H](C(C)C)NC(=O)[C@@H]([C@H](C)CC)NC(=O)[C@H](NC(=O)[C@H](NC(=O)[C@H](CCCN)NC(=O)[C@H]2CCCN2C(=O)[C@H](NC(=O)[C@H](CCC2CCCCC2)NC(=O)[C@@H](NC(=O)[C@@H](CC2CCCCC2)NC(=O)CCCC(C)C)[C@@H](C)O)C(C)C)[C@H](C)CC)[C@H](C)OC(=O)[C@H](C(C)C)NC1=O | 7300 nM | 1670 nM | 2810 nM | 3010 nM | 3220 nM | 1770 nM | 968 nM | 1490 nM | 1350 nM | 9670 nM | 1660 nM | 2900 nM | 2700 nM | 2490 nM | 703 nM | 1380 nM | 1640 nM | 1790 nM | 1790 nM | 1790 nM | TGI [2]: 3240 nM; GI50 ([2]; read-out: GI50): 3600 nM; GI50 [4]: 2950 nM; TGI [4]: 3510 nM; TGI [6]: 3090 nM; GI50 [6]: 3180 nM; TGI [7]: 2550 nM; GI50 ([7]; read-out: GI50): 3300 nM; GI50 [8]: 1210 nM; TGI [8]: 1530 nM; GI50 [9]: 4340 nM; TGI [9]: 3500 nM; TGI [11]: 1690 nM; GI50 [11]: 2060 nM
2 | C/C=C1\NC(=O)[C@H](Cc2ccccc2)NC(=O)[C@@H](C(C)C)NC(=O)[C@@H]([C@H](C)CC)NC(=O)[C@H](NC(=O)[C@H](NC(=O)[C@H](CCCN)NC(=O)[C@H]2CCCN2C(=O)[C@H](NC(=O)[C@@H](NC(=O)[C@H](CCCN)NC(=O)[C@H](NC(=O)CCCC(C)C)C(C)C)C(C)C)C(C)C)[C@H](C)CC)[C@H](C)OC(=O)[C@H](C(C)C)NC1=O | 576 nM | 4620 nM | 4940 nM | 4180 nM | 3330 nM | 951 nM | 957 nM | 1640 nM | 1400 nM | 484 nM | 9600 nM | 5900 nM | 5140 nM | 446 nM | 296 nM | 1120 nM | 2240 nM | 1620 nM | 1890 nM | 2180 nM | GI50 [1]: 292 nM; GI50 ([1]; read-out: GI50): 4700 nM; GI50 [8]: 2880 nM; TGI [8]: 2700 nM; GI50 [12]: 675 nM; TGI [12]: 2240 nM
3 | C/C=C1\NC(=O)[C@H](Cc2ccccc2)NC(=O)[C@@H](C(C)C)NC(=O)[C@@H]([C@H](C)CC)NC(=O)[C@H](NC(=O)[C@H](NC(=O)[C@H](CCCN)NC(=O)[C@H]2CCCN2C(=O)[C@H](NC(=O)[C@@H](NC(=O)[C@@H](NC(=O)[C@H](NC(=O)CCCC(C)C)C(C)C)C(C)C)C(C)C)C(C)C)[C@H](C)CC)[C@H](C)OC(=O)[C@H](C(C)C)NC1=O | 55.9 nM | 640 nM | 276 nM | 270 nM | 264 nM | 116 nM | 64.8 nM | 151 nM | 127 nM | 28 nM | 730 nM | 300 nM | 311 nM | 322 nM | 75.8 nM | 733 nM | 1420 nM | 718 nM | 899 nM | 1100 nM | GI50 [1]: 118 nM; GI50 ([1]; read-out: GI50): 183 nM; GI50 [2]: 445 nM; GI50 ([2]; read-out: GI50): 258 nM; GI50 [4]: 134 nM; TGI [4]: 124 nM; GI50 [5]: 248 nM; GI50 ([5]; read-out: GI50): 257 nM; TGI [6]: 178 nM; GI50 [6]: 209 nM; GI50 [7]: 149 nM; GI50 ([7]; read-out: GI50): 175 nM; GI50 [9]: 324 nM; TGI [9]: 467 nM; TGI [11]: 153 nM; GI50 [11]: 166 nM; GI50 [12]: 334 nM; TGI [12]: 530 nM; GI50 [13]: 1120 nM; TGI [13]: 1260 nM

Source: ChEMBL document CHEMBL1156597, “Structure-activity relationship of kahalalide F synthetic analogues” (J Med Chem, 2008)
